# High-throughput results from PubChem.
# SENP6 block: SENP6 protease inhibitors, primary screen, biochemical, luminescence, uHTS | Sentrin-specific protease 6 (Homo sapiens), Q9GZR1 | Recombinant SENP6 catalytic domain, aminoluciferin luminescence | inhibition, % at 10 µM | 330,000 tested, 1.8% active | AID 2599, 2010;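 active = inhibition above about 50% at the single tested dose, limit read from the data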;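 also: plate controls were DMSO wells with enzyme for no effect and DMSO wells lacking enzyme for full effect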
# SENP8 block-1: human SENP8 protease inhibitors, primary screen, biochemical, fluorescence, Nedd8 protein substrate, uHTS. 360,000 tested, 0.64% active. inhibition, % at 20 µM. recombinant SENP8; in the data active = inhibition mostly above about 40%, no sharp cut-off; inactive = mostly below about 27%
# Target sequence (Q96LD8 whole entry, looked up): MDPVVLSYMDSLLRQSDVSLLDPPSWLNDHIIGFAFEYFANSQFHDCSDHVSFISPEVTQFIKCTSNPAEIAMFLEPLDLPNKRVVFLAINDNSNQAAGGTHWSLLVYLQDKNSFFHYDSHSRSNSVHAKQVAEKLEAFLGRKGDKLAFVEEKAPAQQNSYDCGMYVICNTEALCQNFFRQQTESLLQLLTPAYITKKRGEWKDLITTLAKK
# SENP7 inh: SENP7 protease inhibitors, primary screen, biochemical, luminescence, uHTS. Sentrin-specific protease 7 (Homo sapiens), Q9BQF6. recombinant SENP7, Z-RLRGG-aminoluciferin luminescence, 40 min. 330,000 tested, 1.5% active. AID 434973, 2010. inhibition, % at 5 µM;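 active = inhibition above about 50% at the single test dose, limit read from the data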;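 also: plate controls were DMSO with enzyme for no effect and no enzyme buffer wells for full effect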
# UBC13 polyUb: UBC13 polyubiquitin chain formation inhibitors, primary screen, biochemical, TR-FRET, uHTS. Ubiquitin-conjugating enzyme E2 N (Homo sapiens), P61088. inhibition, % at 20 µM. 330,000 tested, 0.47% active. AID 485273, 2010; in the data active = inhibition above about 45%, passing the limit was not always enough
# Target sequence (P61088 whole entry, looked up): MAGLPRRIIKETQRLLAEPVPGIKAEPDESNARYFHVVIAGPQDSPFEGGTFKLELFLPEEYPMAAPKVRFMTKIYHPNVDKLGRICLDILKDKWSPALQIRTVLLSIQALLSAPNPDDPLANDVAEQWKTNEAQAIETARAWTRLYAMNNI
# SENP8 block-2: SENP8 protease inhibitors, primary screen, biochemical, luminescence | AID 2540, 2010 | 330,000 tested, 1.2% active | inhibition, % at 10 µM | purified SENP8, Z-RLRGG-aminoluciferin cleavage | Sentrin-specific protease 8 (Homo sapiens), Q96LD8; in the data active = inhibition above about 50%
# Apaf-1 inh: inhibitors of human Apaf-1 apoptosome, primary screen, biochemical, DEVD-Rh110 fluorescence, uHTS; reconstituted apoptosome caspase-3 activity; inhibition, % at 20 µM; 330,000 tested, 0.71% active; active = inhibition of at least 40% at 20 µM;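 also: plate controls were DMSO wells for no effect and DEVD-CHO caspase inhibitor wells for full effect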
#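 Material: reconstituted apoptosome with Apaf-1, cytochrome c, caspase-9, procaspase-3, dATP / Buffer or medium: pH 7.5 Hepes buffer with CHAPS, BSA, DTT / Also added: cytochrome c with DEVD-Rh110 / Schedule: compound with Apaf-1, dATP, procaspase-3 30 min, then 50 min reaction, room temperature / Technique: rhodamine 110 fluorescence at Ex 480/Em 540 nm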
# SENP8 conf: human SENP8 protease inhibitors, confirmation, biochemical, Nedd8 protein substrate, single concentration | inhibition, % at 25 µM | 1,400 tested, 15% active | shares compounds with SENP8 block-1 | purified SENP8, Nedd8-AMC/pro-Nedd8 cleavage fluorescence, 30 min; in the data active = inhibition mostly above about 39%, no sharp cut-off; inactive = mostly below about 34%
# Active calls of the source: *; x = not tested or not shown. Rows were chosen to be rich in hits. Some 3% of all compounds tested hit in one or more screens of this group.
SMILES,SENP6 block,SENP8 block-1,SENP7 inh,UBC13 polyUb,SENP8 block-2,Apaf-1 inh,SENP8 conf
CC(=O)Nc1ccc(-c2cn3cc(C)ccc3n2)cc1,2.6,-276.1,-5.3,9.2,-19.0,-6.9,x
COc1ccccc1Cc1c(-c2ccco2)nc2cc(C)c(Br)c(C)n12,x,-2.9,x,x,x,x,x
O=C(Nc1cccc(Oc2c(F)c(F)c(F)c(F)c2F)c1)N1C[C@@H]2C[C@@H](C1)c1cccc(=O)n1C2,-22.3,7.6,-2.5,-11.0,-5.3,13.0,x
COc1cccc(NC(=O)c2ccn(C)n2)c1,-47.3,20.7,-2.3,-17.3,-19.2,-2.1,x
CC1CCCCc2nc3c(c(=O)n21)CCCC3 (centres undefined),x,14.1,x,x,x,x,x
C[C@H]1CN([C@@H](C)CO)C(=O)CCCn2nncc2CO[C@H]1CN(C)S(=O)(=O)c1ccc2ccccc2c1,x,6.2,x,x,x,x,x
Cc1ccc(OCc2nnn(CC(=O)NS(=O)(=O)c3c(C)noc3C)c2-c2ccccc2)cc1,x,8.2,x,x,x,x,x
CCOC(=O)[C@]12CCCC=C1N(Cc1ccc(Cl)cc1Cl)C(=O)[C@H](CC(=O)NCc1cccc3ccccc13)C2,x,13.9,x,x,x,x,x
CC(=O)NS(=O)(=O)c1ccc(Nc2ccc([N+](=O)[O-])c3nonc23)cc1,5.6,24.3*,4.2,-353.7,0.1,-3.1,26.4
CN1CCC2(CC1)N=C(c1ccc(F)cc1)C(=S)N2C(=O)c1ccccc1,18.5,55.2*,1.9,9.3,0.3,1.9,39.4*
O=C(CCl)Nc1cccc(S(=O)(=O)NC2=NCCC2)c1,-6.2,45.7*,-1.6,-1.0,-3.2,-9.4,10.1
O=C(O)CCCCNS(=O)(=O)c1ccc(Cl)c(C(F)(F)F)c1,-5.4,42.5*,-1.3,-15.3,-4.9,5.6,8.1
COc1cc(C#Cc2c(-c3cncn3C)n(C)c3ccc(-c4cnc(N5CCOCC5)nc4)cc23)cc(OC)c1,-6.7,-482.3,4.1,30.2,6.5,32.7,x
Cc1c(Cl)cccc1NC(=O)CSC(C)c1nc2ccccc2c(=O)[nH]1 (centres undefined),-6.0,26.6*,1.2,3.0,-5.2,3.7,1.6
O=C(NCCN1CCC(n2c(=O)[nH]c3ccccc32)CC1)c1ccc(F)cc1Cl,x,14.2,x,x,x,x,x
O=[N+]([O-])c1ccc(N2CCCCC2)cc1NCCOc1ccccc1,-3.3,40.5*,-2.1,-16.0,-9.8,6.4,19.9
O=[N+]([O-])c1cnccc1Nc1ccccc1,-3.6,18.6,6.8,3.3,3.9,-5.4,x
CC(C)[C@@H](C(=O)N[C@@H](CCc1ccc(O)cc1)C(=O)O)N(C)C(=O)[C@H](CO)NC(=O)[C@@H](O)[C@H](N)CCCCCCCCl,x,55.1*,x,x,x,x,17.5
COc1ccc(N2CCN(c3n[nH]c(N)n3)CC2)cc1,15.3,12.9,-3.8,3.9,3.5,-3.6,x
Cc1cccc(NC(=O)c2cccc(S(=O)(=O)Nc3ccccc3C(=O)O)c2)c1,8.1,0.7,1.4,-7.6,-11.0,1.0,x
N#CC1=C(N)Oc2n[nH]c(-c3cccs3)c2C1c1cccs1 (centres undefined),33.3,59.4*,23.9,-31.5,10.8,36.2,15.0
Cc1[nH][nH]c(=O)c1C(c1c(C)[nH][nH]c1=O)c1cn(Cc2ccc(F)cc2)c2ccccc12,x,76.8*,x,x,x,x,73.1*
O=C(C[n+]1cc(-c2ccc(Cl)cc2)n2c1CCC2)N1c2ccccc2Sc2ccccc21,-7.9,19.9,-4.6,8.5,-8.3,9.7,x
Cc1cccc(OCCC(=O)Nc2c(C)n(C)n(-c3ccccc3)c2=O)c1,-10.7,42.0*,0.7,-0.4,-5.5,4.8,6.0
N#CC(C(=O)c1ccccc1)=C1SCCS1,6.6,41.8*,3.3,-1.0,-2.1,17.9,9.1
SMILES,SENP6 block,SENP8 block-1,SENP7 inh,UBC13 polyUb,SENP8 block-2,Apaf-1 inh,SENP8 conf
c1ccc(CN(Cc2cccs2)C(c2cccs2)c2nnnn2C2CCCC2)cc1 (centres undefined),-2.2,42.7*,-1.7,0.3,-6.4,1.7,11.6
COC(=O)CCCC1=CC2=CC(=O)C(C)(OC(=O)c3cccs3)C(=O)C2=CN1C1CCCC1 (centres undefined),7.5,45.6*,3.1,-36.0,9.3,36.7,49.1*
CCOc1ccc(N2Nc3n[nH]c(N)c3N2)cc1,16.3,49.0*,-0.9,-15.6,-18.1,17.4,34.9
O=C1c2cccc3cccc(c23)C(=O)C1(O)O,16.8,51.7*,-2.6,-28.6,9.4,-3.8,40.5
COc1cccc(-c2cnc(C(O)c3ccc(C)c(F)c3)[nH]2)c1 (centres undefined),x,-10.0,x,x,x,x,x
CCN(CC)c1ccc(NC2CC(=O)N(CCc3ccc(OC)cc3)C2=O)cc1 (centres undefined),2.8,73.6*,5.5,3.8,5.2,6.6,41.2
CC(=O)O[C@H]1C[C@@]2(O)[C@@H](OC(=O)c3ccccc3)C3[C@@](C)([C@@H](O)C[C@H]4OC[C@@]34OC(C)=O)[C@@H](O)[C@H](OC(C)=O)C(=C1C)C2(C)C (some centres undefined),-7.7,43.4*,-0.1,-0.7,-4.9,-8.2,15.2
Nc1c(C(=O)c2ccccc2)sc2nsc(SCCN3CCCC3)c12,-11.6,43.8*,-2.7,-13.1,-8.2,21.4,13.1
COc1cccc(C(NC(C)=O)c2nc(-c3cccc(O)c3)cs2)c1 (centres undefined),x,24.3,x,x,x,x,x
O=C(OCc1cn([C@@H]2CN(Cc3cccs3)[C@@H](c3ccccc3)C[C@H]2O)nn1)c1ccccc1,x,18.3,x,x,x,x,x
NC(=O)N/N=C/C=C/c1ccc(F)cc1,-39.0,42.7*,-1.2,-7.8,5.2,-7.0,25.1
CCOc1ccc(OCC(=O)Nc2ccc(S(=O)(=O)Nc3cc(C)nc(C)n3)cc2)cc1,-11.0,42.1*,-4.6,-2.4,-1.8,5.0,5.2
COC(=O)c1ccc(N2C(c3ccsc3)=Cc3cc4c(cc3C2CC(=O)c2ccco2)OCO4)cc1 (centres undefined),x,-45.4,x,x,x,x,x
COc1ccc(C2=Nc3ccccc3NC(=O)C2N(CCc2ccccc2)C(=O)c2cccs2)cc1 (centres undefined),x,1.8,x,x,x,x,x
O=c1[nH][nH]c2c1[C@H](C1CCCC1)O[C@H](CCc1ccccc1)C2,x,27.8,x,x,x,x,x
Cc1ccc(S(=O)(=O)N[C@@H](CC(C)C)C(=O)N2CCC(C(=O)N[C@@H](Cc3ccccc3)C(=O)O)CC2)cc1,10.5,64.6*,-5.8,-4.8,3.1,3.5,7.2
Cc1nn(C)c(C)c1C1Nc2ccccc2C(=O)N1O (centres undefined),-4.4,-11.7,-1.5,7.9,-5.8,-1.8,x
